According to ChEMBL document CHEMBL4257556, “Novel 1,3,4-thiadiazole-chalcone hybrids containing catechol moiety: synthesis, antioxidant activity, cytotoxicity and DNA interaction studies” (Medchemcomm, 2018):

Legend:
[1] = Antioxidant activity assessed as DPPH free radical scavenging activity after 30 mins; format: functional
In short: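 DPPH (0.05 mM in methanol) mixed with equal volume of compound (DMSO solution diluted in methanol), kept in dark at room temperature 30 min; absorbance at 517 nm, methanol control, ascorbic acid positive control. IC50 = concentration giving 50% of maximum scavenging; mean ± SD of independent triplicate experiments.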

[2] = test system: HL-60; experiment: Cytotoxicity against human HL60 cells assessed as decrease in cell survival after 72 hrs by MTT assay; format: functional, cell-based; settings: HL-60, 72 h
In short: (§1)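 HeLa (2000/well), A549 and MRC-5 (5000/well) seeded 20 h before treatment; HL-60 (7000/well) 2 h before. Five concentrations (6.25–100 μM or 3.125–50 μM) from 5 mM DMSO stocks, final DMSO ≤1%, 72 h; survival by MTT. Cisplatin positive control; three independent experiments in triplicate.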

[3] = test system: A549; experiment: Cytotoxicity against human A549 cells assessed as decrease in cell survival after 72 hrs by MTT assay; format: functional, cell-based; settings: A549, 72 h; in short: as §1
[4] = test system: HeLa; experiment: Cytotoxicity against human HeLa cells assessed as decrease in cell survival after 72 hrs by MTT assay; format: functional, cell-based; in short: as §1
[5] = test system: MRC5; experiment: Cytotoxicity against human MRC5 cells assessed as decrease in cell survival after 72 hrs by MTT assay; format: cell-based; settings: MRC5, 72 h; in short: as §1

Row | SMILES | IC50 [1] | IC50 [2] | IC50 [3] | IC50 [4] | IC50 [5]
1 | COc1ccc(C(=O)/C=C/c2ccc(C(=O)Nc3nnc(-c4ccc(O)c(O)c4)s3)cc2)cc1 | 17.9 µM | 16.4 µM | 89.1 µM | 57.6 µM | 81.3 µM
2 | COc1ccccc1C(=O)C=Cc1ccc(C(=O)Nc2nnc(-c3ccc(O)c(O)c3)s2)cc1 | 9.76 µM | 12 µM | 50.2 µM | 10.2 µM | 48 µM
3 | Cc1ccccc1C(=O)C=Cc1ccc(C(=O)Nc2nnc(-c3ccc(O)c(O)c3)s2)cc1 | 11.7 µM | 7.62 µM | 21.8 µM | 9.12 µM | 18.6 µM
4 | O=C1O[C@H]([C@@H](O)CO)C(O)=C1O [ASCORBIC ACID] | 20.2 µM | – | – | – | –
5 | O=C(Nc1nnc(-c2ccc(O)c(O)c2)s1)c1ccc(C=CC(=O)c2ccccc2F)cc1 | 13.9 µM | 8.88 µM | 46.9 µM | 11.1 µM | 39.6 µM
6 | O=C(/C=C/c1ccc(C(=O)Nc2nnc(-c3ccc(O)c(O)c3)s2)cc1)c1ccc([N+](=O)[O-])cc1 | 14 µM | 11.2 µM | 128 µM | 54.8 µM | 39.4 µM
